Assay outcomes from PubChem BioAssay.
Rev-erbA mod: modulators of Rev-erb alpha DNA binding, primary screen, biochemical, FITC-DNA, fluorescence polarization, uHTS. Nuclear receptor subfamily 1 group D member 1 (Homo sapiens), P20393. Rev-erbα–FITC-DNA binding, 90 min. activity, % at 10 µM. hit rate 0.79% among 370,000. AID 1259318, 2017;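 active means activity above about 14%, limit read from the data; passing the limit was not always enough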;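 further: 0% = DMSO wells with 35 nM protein and 100% = DMSO wells with 750 nM protein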
Target sequence (P20393 whole entry, looked up): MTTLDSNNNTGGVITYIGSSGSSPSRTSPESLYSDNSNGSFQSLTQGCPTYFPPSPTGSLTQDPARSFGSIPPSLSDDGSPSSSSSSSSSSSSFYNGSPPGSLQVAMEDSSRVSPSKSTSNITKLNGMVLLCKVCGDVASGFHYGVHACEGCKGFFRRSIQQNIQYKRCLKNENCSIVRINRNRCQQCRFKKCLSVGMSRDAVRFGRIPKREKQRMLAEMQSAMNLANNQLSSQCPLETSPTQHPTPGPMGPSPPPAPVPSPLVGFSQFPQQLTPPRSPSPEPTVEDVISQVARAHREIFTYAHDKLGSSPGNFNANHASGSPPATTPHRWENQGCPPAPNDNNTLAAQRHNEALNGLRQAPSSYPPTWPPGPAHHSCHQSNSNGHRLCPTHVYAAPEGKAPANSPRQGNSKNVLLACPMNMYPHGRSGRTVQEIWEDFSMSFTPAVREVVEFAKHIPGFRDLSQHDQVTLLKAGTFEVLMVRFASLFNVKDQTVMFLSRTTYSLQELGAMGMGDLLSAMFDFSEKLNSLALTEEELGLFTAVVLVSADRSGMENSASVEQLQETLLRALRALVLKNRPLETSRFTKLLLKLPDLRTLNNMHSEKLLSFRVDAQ
MT1-MMP act inh: blockers of MT1-MMP proenzyme processing, primary screen, HT1080 RFP-PRO-GFP cells, GFP/RFP fluorescence; Matrix metalloproteinase-14 (Homo sapiens), P50281; GFP/RFP ratio fluorescence, overnight; percent of plate control window, DMSO zero; GFP/RFP ratio change, % at 20 µM; hit rate 0.061% among 360,000; AID 651647, 2012;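 active means GFP/RFP ratio change of at least 30% with cell ATP level not reduced by more than half and red fluorescence within 50% of control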
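Test system: HT1080 cells expressing an RFP-PRO-GFP fluorescent reporter construct / Compound dosing: single-point 20 µM compound, 1% DMSO / Schedule: cells overnight before dosing, compound overnight, 37 °C, 5% CO2 / Evaluation: GFP/RFP fluorescence ratio / Control set: DMSO and RFP-L50D-GFP cell wells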
PG9 Ab binder: binders of HIV-1 gp120 antibody PG9, primary screen, biochemical, TR-FRET. hit rate 0.43% among 360,000. inhibition, % at 6.7 µM. HIV-1 gp120 / PG9 antibody interaction. AID 624416, 2012. TR-FRET gp120-PG9 antibody binding; in the data active means inhibition above about 8.5%
NR2E3 ag-1: NR2E3 agonists in two-hybrid cells, primary screen, cell-based, luminescence, CHO-S, Gal4-NCOR/VP16-NR2E3. luciferase. inhibition of corepressor binding, % at 3.98 µM. hit rate 0.35% among 360,000. AID 602229, 2012;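 active means inhibition above the mean of all tested compounds plus 3 SD, cut at about 70% in these data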;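 further: 0% = DMSO with NR2E3 transfected cells and 100% = cells lacking NR2E3 construct; higher means lower luciferase signal from less NR2E3 corepressor binding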
NR2E3 ag-2: inhibitors of NR2E3-RetCOR corepressor binding, primary screen, NR2E3 agonist project, biochemical, TR-FRET, GST-NR2E3, biotin-RetCOR. 1536-well. hit rate 0.12% among 320,000. AID 2300, 2010. inhibition of corepressor binding, % at 4.78 µM;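 active means percent inhibition above the cutoff of mean plus 3 SD of all tested compounds, set per screening campaign, cut at about 20% in these data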;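 further: 0% = DMSO wells and 100% = biotin wells as full block of FRET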
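Test system – NR2E3–RetCOR corepressor complex · Quantity – NR2E3 fusion 1.35 nM · Buffer or medium – Tris pH 7.5 · Incubation – Compound–protein incubation for 5 h at 4 °C · Technique – TR-FRET, Eu(K)-anti-GST donor, streptavidin-D2 acceptor, ex 340, em 617/671 nm · Evaluation – percent inhibition of 671/617 nm emission ratio versus biotin and DMSO controls · Plate – 1536-well format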
SKN-1 block: suppressors of acrylamide-induced Pgst-4::GFP reporter in worms, primary screen, SKN-1 inhibitor project, whole organism, uHTS, GFP/RFP fluorescence ratio, strain VP596; AID 624304, 2012; inhibition, % at 21.8 µM; hit rate 0.49% among 360,000; C. elegans VP596 Pgst-4::GFP/RFP ratio, 24 h;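 active means interference check ratio from 0.5 to 1.5 plus GFP to RFP signal ratio inhibition reaching or exceeding a fixed threshold, cut at about 30% in these data, passing the limit was not always enough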
NR2E3 ag conf: NR2E3 agonist confirmation in cells, cell-based, luminescence, CHO-S two-hybrid; shares compounds with NR2E3 ag-1; CHO-S mammalian two-hybrid NR2E3-NCOR, luciferase luminescence; inhibition, % at 3.98 µM; hit rate 51% among 2,300; AID 624378, 2012;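 active means average inhibition above a cutoff equal to the mean inhibition of all tested compounds plus one SD, cut at about 70% in these data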;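 further: 0% = DMSO in NR2E3 cells and 100% = DMSO in cells lacking NR2E3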
GAL4-VP16 luc: GAL4-VP16 reporter modulators, confirmation, counter-screen for NR2E3 agonist project, cell-based, luminescence, CHO-S, high throughput; inhibition, % at 3.98 µM; shares compounds with NR2E3 ag-1; hit rate 29% among 2,300; CHO-S GAL4-VP16 luciferase reporter;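 active means mean inhibition above a cutoff equal to the average over all tested compounds plus one standard deviation, cut at about 70% in these data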;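 further: luciferase from a UAS reporter driven by GAL4-VP16 transactivation; 0% = DMSO with VP16-transfected cells and 100% = DMSO with cells lacking VP16; higher means less reporter light so more repression of VP16 activity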
Numbers without * were called inactive; / = not tested or not shown. This is a sample that favours compounds with a hit; in the whole collection about 1.9% have one here.

SMILES | Rev-erbA mod | MT1-MMP act inh | PG9 Ab binder | NR2E3 ag-1 | NR2E3 ag-2 | SKN-1 block | NR2E3 ag conf | GAL4-VP16 luc
Cc1sc2ncnc(NCCc3ccc(S(N)(=O)=O)cc3)c2c1C | 5 | -8 | 0 | 89* | 2 | -8 | 94* | 77*
COc1ccc(-c2cc(-c3ccccc3)c(C#N)c(S(C)=O)n2)cc1 (stereo not given) | 1 | 14 | 0 | 18 | 1 | 9 | / | /
COC(=O)[C@@H]1CC(=O)O[C@H](C)C/C=C/C=C/[C@H](O)[C@H](C)C[C@H](CC=O)[C@H](OC2O[C@H](C)[C@@H](OC3C[C@@](C)(O)[C@@H](OC(=O)CC(C)C)[C@H](C)O3)[C@H](N(C)C)[C@H]2O)[C@H]1OC (stereo not given in full) | -3 | / | / | / | / | / | / | /
CC(C)(C)C(=O)Cn1c(=O)n(CC2CCCO2)c(=O)c2ccccc21 (stereo not given) | 2 | 1 | 1 | -8 | 2 | 10 | / | /
COc1cc(CSc2nnnn2-c2ccc(C)cc2)cc(OC)c1OC | -4 | 10 | 0 | 98* | 8 | 0 | 94* | 84*
O=S(=O)(c1ccc(Cl)nc1)N1CCC(Cc2ccccc2)CC1 | 0 | 1 | 0 | 33 | / | -8 | / | /
Cc1cc(Br)c(S(=O)(=O)NCc2ccncc2)cc1C | 3 | 6 | -3 | 82* | 2 | 4 | 70* | 66
CCOC(=O)c1ccc2c(c1)nc(SCC(=O)c1ccco1)n2CC | -6 | -10 | 0 | -32 | 2 | 9 | / | /
O=S(=O)(NCCN1CCOCC1)c1ccc(Oc2ccccc2Cl)cc1 | 3 | 5 | -2 | 53 | -2 | 13 | 53 | 55
CCOC(=O)C(C)Sc1nc2c(c(-c3cccs3)c1C#N)CCC2 (stereo not given) | 5 | -4 | 0 | -45 | 2 | -2 | / | /
CSc1ccc(C(=O)C2CCCN(C(=O)CCc3c(C)nn(C)c3C)C2)cc1 (stereo not given) | -2 | 4 | 0 | 56 | 3 | 11 | 45 | 43
COC(=O)C[C@@H]1CC[C@H]2[C@@H](COc3ccc(NC(=O)Nc4cccc(F)c4)cc3C(=O)N2C)O1 | -1 | / | / | / | / | / | / | /
O=C(CCCN1C(=O)/C(=C/c2ccccc2Cl)SC1=S)NNC(=O)c1cccnc1 | -3 | 2 | -1 | 59 | -1 | -14 | -1 | 35
C=CCSc1nc2ccccc2n1C(=O)/C=C/c1cc(OC)c(OC)c(OC)c1 | -2 | -16 | 0 | 57 | 1 | 11 | 69 | -1
COC(=O)[C@]12C[C@H](CC(=O)N3CCCCC3)C(=O)N(Cc3ccccc3)C1=C[C@H](C1CCCC1)O[C@@H]2C | 9 | / | -1 | / | / | / | / | /
COc1ccc(-c2nc(CSCC(=O)NCC3CCCO3)c(C)o2)cc1OC (stereo not given) | -4 | 0 | 1 | -14 | 0 | -16 | / | /
Cc1cc(C)c(C)c(S(=O)(=O)NCc2ccncc2)c1C | -2 | -4 | -2 | 69 | 4 | 3 | 46 | 34
Cc1ccccc1OCCCCc1c(C)n[nH]c1C | 5 | -2 | -1 | 71* | 2 | -9 | 91* | 60
c1ccc(SC23CCCCN(CCC2)C32OCCO2)cc1 (stereo not given) | 7 | 6 | 2 | -17 | / | 7 | / | /
Cc1ccnc(SCC(=O)Nc2sc3c(c2C#N)CCCC3)n1 | -5 | -6 | 2 | 85* | 2 | -1 | 92* | 85*
COc1ccccc1N1CCN(C(=O)c2cc3c(C)nc4ccccc4c3o2)CC1 | 5 | -5 | -2 | 68 | 1 | 18 | 62 | 56
CC(=O)c1cc(-c2ccc(S(C)(=O)=O)cc2)c(=O)n2c1CCC2 | -7 | / | / | / | / | / | / | /
CCC1(O)C(=O)OCc2c1cc1n(c2=O)Cc2cc3c(N)cccc3nc2-1 (stereo not given) | 2 | 1 | -17 | 86* | / | 5 | 94* | 53
O=S(=O)(N[C@H]1CCCC[C@@H]1N1CCOCC1)c1ccc(Cl)cc1 | -4 | / | / | / | / | / | / | /
CCCCCCCCNc1ncnc2ccccc12 | / | 2 | / | 92* | 0 | 51* | 99* | 92*
SMILES | Rev-erbA mod | MT1-MMP act inh | PG9 Ab binder | NR2E3 ag-1 | NR2E3 ag-2 | SKN-1 block | NR2E3 ag conf | GAL4-VP16 luc
Cn1c2ccccc2c(=O)c2c(=O)n(CCCc3ccccc3)cnc21 | -3 | / | / | / | / | / | / | /
N#Cc1ccc2ccn(CC(=O)NC3CCCCCC3)c2c1 | 1 | 0 | 2 | -28 | -3 | -7 | / | /
CC(C)C[C@H]1COc2c(Cl)cccc2S(=O)(=O)N1Cc1ccc(F)cc1F | 2 | / | 1 | / | / | / | / | /
O=S1(=O)c2cccc3cccc(c23)N1Cc1nnc(-c2ccccc2Br)o1 | 3 | -3 | -4 | 69 | -6 | 2 | 87* | 72*
O=C(NCc1cccs1)c1cccc(N2CCCC2=O)c1 | 1 | -7 | -1 | -25 | 1 | 6 | / | /
COc1ccc(/C=C2\SC(=S)N(CCCC(=O)Nc3ccc(O)cc3)C2=O)cc1 | -9 | 1 | 0 | 73* | 4 | 4 | 3 | 61
COc1ccc(NC(=O)Nc2ccc3c(c2)C(=O)N([C@H](C)CO)C[C@H](C)[C@H](CN(C)C)OCCCC[C@@H](C)O3)cc1 | 3 | / | -1 | / | / | / | / | /
CC1CCCC=CC2CC(OC(=O)CN(C)C)CC2C(O)C=CC(=O)O1 (stereo not given) | 6 | 2 | 0 | 68 | / | -3 | 98* | 67
Cc1cc(/C=N/n2cnnc2)c(C)n1-c1ccc(OCc2ccccc2F)cc1 | 1 | -4 | -1 | 66 | 4 | 10 | 96* | 79*
O=C(Cc1cccs1)Nc1nnc(-c2ccncc2)s1 | -5 | -1 | -2 | -18 | 3 | 9 | / | /
CCc1nc(OCc2ccccc2)c2sc3nc4c(cc3c2n1)COC(C)(C)C4 | 7 | 9 | -4 | -5 | -1 | 8 | / | /
COc1cccc(NC(=O)C2CCCN2C(=O)NC2CCC(C)CC2)c1 (stereo not given) | -5 | / | / | / | / | / | / | /
CSc1nc(N)c2c(C)c(C)sc2n1 | -1 | 8 | 1 | -2 | 1 | 9 | / | /
CCN1/C(=C/C(C)=C/c2sc3ccccc3[n+]2CC)Sc2ccccc21 | -10 | 32 | -25 | 92* | -18 | 96 | 100* | 95*
O=S(=O)(c1ccc(Cl)cc1)N1CCC(O)(CN2CCN(Cc3ccccc3)CC2)CC1 | -2 | 2 | -1 | 10 | 4 | 0 | / | /
